Measured values: paper PMC11522000 (Nature Microbiology, 2024)
Converted amounts (≈) assume the structure as drawn.

What was measured:
C. parvum [1] = test: Mouse efficacy study; format: in vivo, C57BL/6 IFN-γ-knockout mice; conditions: oral 10 mg kg^−1, 5 days; nitazoxanide 100 mg kg^−1
HsPI(4)K = HsPI(4)K (Homo sapiens, UniProt Q9UBF8); test: PI; format: biochemical; conditions: HsPI(4)K IC50, 3 μM ATP
C. parvum [2] = test: Washout assay, nanoluciferase-expressing C. parvum; format: cell-based, Cryptosporidium parvum; conditions: regardless of the stage of drug exposure
Method in brief: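 HCT-8 cells were grown to ~90% confluence, then infected with 400 nanoluciferase-expressing oocysts per well. Before infection, oocysts were primed for excystation with 10 mM HCl in water (10 min, 37 °C), then 2 mM sodium taurocholate in DPBS with Ca/Mg (10 min, 16 °C). Luminescence was read over time. RLU taken soon after infection served as day 0 and was used to normalize each timepoint.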

C. parvum [3] = test: Time-kill assay, nanoluciferase-expressing C. parvum; format: cell-based, Cryptosporidium parvum
Cytotoxicity assay = format: cell-based, human; conditions: human, HepG2 cells (ATCC CRL-10741), HepG2 CC50, 96 h
CpPI(4)K = molecular target: T1, CpPI(4)K (Cryptosporidium parvum, UniProt Q5CVD3); test: PI; format: biochemical, C. parvum; conditions: CpPI(4)K IC50, 3 μM ATP
T1 sequence (Q5CVD3 1-1114): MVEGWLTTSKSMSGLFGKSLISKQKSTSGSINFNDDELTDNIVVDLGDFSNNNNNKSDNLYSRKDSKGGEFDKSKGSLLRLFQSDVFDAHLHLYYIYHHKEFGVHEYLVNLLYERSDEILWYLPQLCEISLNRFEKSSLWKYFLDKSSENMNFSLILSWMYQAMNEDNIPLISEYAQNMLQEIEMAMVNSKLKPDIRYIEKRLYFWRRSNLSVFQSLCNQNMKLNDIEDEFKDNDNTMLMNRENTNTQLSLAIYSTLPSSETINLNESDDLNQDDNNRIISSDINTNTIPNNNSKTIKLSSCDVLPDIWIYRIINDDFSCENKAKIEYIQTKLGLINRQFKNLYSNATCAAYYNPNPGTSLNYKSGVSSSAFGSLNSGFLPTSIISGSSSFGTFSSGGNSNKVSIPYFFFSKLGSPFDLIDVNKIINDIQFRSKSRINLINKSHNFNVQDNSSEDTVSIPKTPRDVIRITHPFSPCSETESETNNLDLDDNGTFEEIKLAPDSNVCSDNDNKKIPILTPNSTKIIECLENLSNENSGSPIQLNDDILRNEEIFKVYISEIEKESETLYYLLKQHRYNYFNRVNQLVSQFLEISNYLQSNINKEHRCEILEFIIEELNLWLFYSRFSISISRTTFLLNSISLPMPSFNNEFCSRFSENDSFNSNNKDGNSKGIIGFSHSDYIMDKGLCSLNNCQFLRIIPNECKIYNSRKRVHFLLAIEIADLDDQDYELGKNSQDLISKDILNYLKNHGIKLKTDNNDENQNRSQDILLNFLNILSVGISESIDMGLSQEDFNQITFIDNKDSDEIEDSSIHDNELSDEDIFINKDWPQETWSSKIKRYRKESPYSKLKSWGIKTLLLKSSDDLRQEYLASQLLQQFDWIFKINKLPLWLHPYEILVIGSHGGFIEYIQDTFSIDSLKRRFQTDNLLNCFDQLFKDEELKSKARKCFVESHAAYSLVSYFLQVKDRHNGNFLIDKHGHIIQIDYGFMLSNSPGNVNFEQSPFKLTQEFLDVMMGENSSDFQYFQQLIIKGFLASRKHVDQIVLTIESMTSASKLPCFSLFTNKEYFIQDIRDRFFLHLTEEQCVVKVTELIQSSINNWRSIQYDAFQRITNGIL
Method in brief: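 Enzyme was pre-incubated with compound for 5 min at room temperature. The reaction was started with substrate mix at twice final strength (PI, ATP, Tris-HCl pH 7.5, DTT, 0.05% Triton X-100, MnCl2) and run 50 min at room temperature. ADP was measured by ADP-Glo luminescence. IC50s came from in-plate duplicate 10-point 3-fold dilutions, with DMSO and reference-inhibitor controls. The C. parvum enzymes (wild type and mutants) were full-length proteins expressed from baculovirus in Sf21 cells.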

C. parvum [4] = test: Host cell invasion assay; format: cell-based, Cryptosporidium parvum; conditions: HCT-8, 3 h; EDI048 and KDU731 20 µM, wiskostatin 11.3 µM
Method in brief: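 HCT-8 monolayers were 95–100% confluent. Compounds were added at twice the final concentration 1 h before infection with 50,000 primed oocysts per well. Plates were kept 3 h at 37 °C, 5% CO2, then washed with PBS-0.1% Tween 20, fixed in 4% PFA for 15 min at room temperature, permeabilized with 0.25% Triton X-100 and blocked in 4% BSA. Vacuoles were stained with fluorescein-VVL and nuclei with Hoechst, then imaged.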

[5] = Stability in intestinal S9 fraction; format: in vitro ADME; conditions: human
Method in brief: (§1)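 Test compound added to intestinal S9 fraction of each species to start the reaction. Incubated in a shaking water bath at 37 °C, with samples taken at sequential timepoints. Samples quenched with ice-cold acetonitrile and analysed by LC-MS/MS. Half-life calculated from the rate of parent compound depletion.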

Plasma stability [6] = format: in vitro ADME; conditions: mouse
Method in brief: (§2)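 Test compound was added to plasma and incubated at 37 °C in a shaking water bath, with samples taken at sequential timepoints. Samples were quenched with ice-cold acetonitrile and analysed by LC-MS/MS, and half-life was calculated from the depletion rate.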

Plasma stability [7] = format: in vitro ADME; conditions: human
Method in brief: as §2

[8] = High-throughput equilibrium solubility; format: physicochemical; conditions: pH 6.8, aqueous buffer, thermodynamic from solid
Method in brief: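 Equilibrium solubility was measured by a miniaturized shake-flask method with HPLC quantification.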

[9] = Stability in intestinal S9 fraction; format: in vitro ADME; conditions: mouse
Method in brief: as §1

[10] = Hepatocytes metabolic stability; format: in vitro ADME; conditions: human
Method in brief: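 Test compound was incubated with liver microsomes or hepatocytes of each species, and parent depletion was quantified by LC-MS/MS. From this, in vitro half-life and intrinsic clearance were derived, along with predicted metabolic clearance and hepatic extraction ratio.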

C. parvum [11] = test: Cytopathic effect; format: cell-based, Cryptosporidium parvum; conditions: read-out: Cp CPE EC50; C. parvum, HCT-8, 48 h
Method in brief: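 HCT-8 cells were grown at 37 °C, 5% CO2 in RPMI-1640 with 10% heat-inactivated FBS. Oocysts were excysted in 10 mM HCl/HBSS for 10 min at 37 °C, then in 2 mM sodium taurocholate in L-15/UltraCULTURE medium for 5 min. Infected cells were seeded onto pre-spotted compound (10-point, 3-fold dilution; DMSO and reference-inhibitor controls) and incubated 48 h. Cells were then lysed for a viability read-out, and concentration-response curves were fitted.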

Sequence of HsPI(4)K (Q9UBF8 523-816 limits assumed): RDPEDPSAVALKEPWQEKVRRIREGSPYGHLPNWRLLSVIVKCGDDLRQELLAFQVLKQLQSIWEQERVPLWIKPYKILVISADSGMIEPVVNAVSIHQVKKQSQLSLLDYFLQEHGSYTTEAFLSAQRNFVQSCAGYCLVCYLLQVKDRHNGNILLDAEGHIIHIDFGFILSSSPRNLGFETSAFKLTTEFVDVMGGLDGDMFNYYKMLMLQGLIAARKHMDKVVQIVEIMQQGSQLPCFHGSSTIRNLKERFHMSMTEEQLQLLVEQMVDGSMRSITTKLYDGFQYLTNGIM

SMILES	efficacy in the mouse model (C. parvum [1])	IC50 (HsPI(4)K)	washout: cidal activity (C. parvum [2])	parasiticidal or parasitistatic (C. parvum [3])	CC50 at 96 h (Cytotoxicity assay)	IC50 (CpPI(4)K)	sporozoite invasion (C. parvum [4])	half-life [5]	half-life (Plasma stability [6])	half-life (Plasma stability [7])	solubility [8]	half-life [9]	Hepatocytes ER [10]	half-life ([10]; hepatocytes)	EC50 (C. parvum [11])
CC(=O)Oc1ccccc1C(=O)Nc1ncc([N+](=O)[O-])s1 [NTZ, Nitazoxanide, reference compound]	not efficacious	> 30 µM	not cidal	static	34.9 µM	> 10 µM	–	–	–	–	–	–	–	–	–
CN(C)C[C@H](O)Cn1c2ccc(Br)cc2c2cc(Br)ccc21 (racemic) [wiskostatin, reference compound]	–	–	–	–	–	–	prevented sporozoite invasion and formation of trophozoites	–	–	–	–	–	–	–	–
CNC(=O)c1ccc(-c2cnn3ccc(C(=O)N(C[C@H]4CCC(=O)O4)c4ccc(OC(F)(F)F)cc4)cc23)cc1 [Compound 4, (R)-3-(4-(methylcarbamoyl)phenyl)-N-((5-oxotetrahydrofuran-2-yl)methyl)-N-(4-(trifluoromethoxy)phenyl)pyrazolo[1,5-a]pyridine-5-carboxamide]	poor in vivo efficacy	1.38 ± 0.13 µM	–	–	32.2 µM	0.018 ± 0.011 µM	–	3.58 h	< 5 min	> 2 h	37 µM (≈ 20.4 µg/mL)	1.6 h	95%	4.8 min	0.349 ± 0.181 µM
